From ChEMBL document CHEMBL2057126, “Discovery of new inhibitors of Cdc25B dual specificity phosphatases by structure-based virtual screening” (J Med Chem, 2012) come the findings set out here.

One may read the IC50 as the concentration that inhibits the measured activity by half. Usually inhibition stands for the drop in the measured response relative to a control, in per cent. The Ki is the dissociation constant of the complex between target and ligand, obtained from inhibition or displacement.

The source made the active and inactive calls. The rule behind the calls is not given here.

A short description of assay [1]: Inhibition of Cdc25. The arrangement: species or system Homo sapiens.
The target of assay [2] is T1, M-phase inducer phosphatase 1 (Homo sapiens) (UniProt P30304).
T1 sequence (whole entry): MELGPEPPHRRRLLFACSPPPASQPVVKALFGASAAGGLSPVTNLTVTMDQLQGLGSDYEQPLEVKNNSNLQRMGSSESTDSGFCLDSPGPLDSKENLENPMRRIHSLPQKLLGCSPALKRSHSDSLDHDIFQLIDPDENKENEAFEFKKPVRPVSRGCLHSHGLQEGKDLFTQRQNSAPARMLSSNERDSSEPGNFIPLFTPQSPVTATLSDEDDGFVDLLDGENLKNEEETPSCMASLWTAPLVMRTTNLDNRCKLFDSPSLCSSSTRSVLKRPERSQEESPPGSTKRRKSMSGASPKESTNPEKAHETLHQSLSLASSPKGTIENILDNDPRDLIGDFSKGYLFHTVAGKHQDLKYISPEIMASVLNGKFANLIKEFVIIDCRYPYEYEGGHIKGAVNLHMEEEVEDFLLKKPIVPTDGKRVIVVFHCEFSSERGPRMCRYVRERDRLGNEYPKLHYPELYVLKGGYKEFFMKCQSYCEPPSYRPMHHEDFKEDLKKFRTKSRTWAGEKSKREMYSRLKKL
Briefly: Inhibition of recombinant phosphatase activity of Cdc25A catalytic domain expressed in Escherichia coli BL21(DE3) using OMFP as substrate at 100 uM after 15 mins by fluorimetric assay.

In assay [3] the target is T2, M-phase inducer phosphatase 2 (Homo sapiens) (UniProt P30305).
T2 sequence (whole entry): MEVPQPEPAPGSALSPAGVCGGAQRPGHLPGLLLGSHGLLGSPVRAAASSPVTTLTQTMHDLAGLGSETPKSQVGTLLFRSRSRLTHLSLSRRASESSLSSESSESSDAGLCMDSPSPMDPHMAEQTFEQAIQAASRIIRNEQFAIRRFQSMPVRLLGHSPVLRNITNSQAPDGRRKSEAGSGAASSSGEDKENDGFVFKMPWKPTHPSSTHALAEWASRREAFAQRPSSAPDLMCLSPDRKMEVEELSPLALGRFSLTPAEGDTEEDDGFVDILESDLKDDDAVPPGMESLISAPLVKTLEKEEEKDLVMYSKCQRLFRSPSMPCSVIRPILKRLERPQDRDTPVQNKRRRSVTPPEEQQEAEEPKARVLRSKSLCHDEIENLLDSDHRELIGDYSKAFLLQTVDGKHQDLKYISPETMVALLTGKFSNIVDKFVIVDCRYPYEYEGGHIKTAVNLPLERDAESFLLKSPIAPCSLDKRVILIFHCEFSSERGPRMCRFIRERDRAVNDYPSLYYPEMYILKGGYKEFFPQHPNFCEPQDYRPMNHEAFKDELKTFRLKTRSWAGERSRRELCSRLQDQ
Briefly: Inhibition of recombinant phosphatase activity of Cdc25B catalytic domain expressed in Escherichia coli BL21(DE3) using OMFP as substrate at 100 uM after 15 mins by fluorimetric assay.

Assay [4] deals with T3, M-phase inducer phosphatase 3 (Homo sapiens) (UniProt P30307).
T3 sequence (whole entry): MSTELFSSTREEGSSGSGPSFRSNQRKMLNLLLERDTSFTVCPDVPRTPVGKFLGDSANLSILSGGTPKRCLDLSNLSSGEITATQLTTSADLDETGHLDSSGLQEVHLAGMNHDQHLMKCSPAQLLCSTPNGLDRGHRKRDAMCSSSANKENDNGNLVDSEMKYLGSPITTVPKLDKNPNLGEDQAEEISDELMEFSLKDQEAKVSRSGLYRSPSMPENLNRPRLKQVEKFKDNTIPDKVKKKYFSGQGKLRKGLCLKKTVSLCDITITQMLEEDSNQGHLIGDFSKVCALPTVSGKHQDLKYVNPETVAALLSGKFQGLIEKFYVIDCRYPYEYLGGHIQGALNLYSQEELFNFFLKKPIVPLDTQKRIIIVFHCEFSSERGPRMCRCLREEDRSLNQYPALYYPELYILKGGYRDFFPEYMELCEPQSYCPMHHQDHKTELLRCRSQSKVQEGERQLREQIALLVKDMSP
In words: Inhibition of recombinant phosphatase activity of Cdc25C catalytic domain expressed in Escherichia coli BL21(DE3) using OMFP as substrate at 100 uM after 15 mins by fluorimetric assay.

The target of assay [5] is T2, M-phase inducer phosphatase 2 (Homo sapiens). Briefly: (§1) Inhibition of recombinant phosphatase activity of Cdc25B catalytic domain expressed in Escherichia coli BL21(DE3) using OMFP as substrate by spectrofluorimetric analysis.
Assay [6] addresses T4, M-phase inducer phosphatase 2 (Homo sapiens, UniProt P30305).
T4 sequence (P30305 whole entry): T2 sequence (whole entry)
The assay is described as §1.

Assay [7] deals with T5, M-phase inducer phosphatase 1 (Homo sapiens, UniProt P30304).
T5 sequence (P30304 whole entry): T1 sequence (whole entry)
Briefly: Inhibition of recombinant phosphatase activity of Cdc25A catalytic domain expressed in Escherichia coli BL21(DE3) using OMFP as substrate by spectrofluorimetric analysis. The gist of the method:
(§2)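 Purified recombinant Cdc25A catalytic domain; phosphatase activity measured as OMFP hydrolysis versus inhibitor concentration to derive IC50, with Ki calculated from kinetic measurements. Results are averages ± SD of three determinations.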

Assay [8] addresses T5, M-phase inducer phosphatase 1. In words: Inhibition of recombinant phosphatase activity of Cdc25A catalytic domain expressed in Escherichia coli BL21(DE3) using OMFP as substrate by Lineweaver-Burk plot analysis. The gist of the method: as §2
Assay [9] has as its target T4, M-phase inducer phosphatase 2. In words: Competitive inhibition of recombinant phosphatase activity of Cdc25B catalytic domain expressed in Escherichia coli BL21(DE3) using OMFP as substrate by Lineweaver-Burk plot analysis.
The subject of assay [10] is MCF7. Briefly: Growth inhibition against human MCF7 cells expressing Cdc25A-C assessed as cell viability at 200 uM after 72 hrs by MTS assay. The class given is functional, cell-based. The gist of the method: (§3)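 MCF-7 breast, PC-3 prostate and K562 leukaemia cells treated 72 h with inhibitor or DMSO vehicle control, then cell viability measured. Values are mean ± SD of three experiments; significance by Student's t test, p ≤ 0.05.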

The test system of a further assay is PC-3. In words: Growth inhibition against human PC3 cells expressing Cdc25A-C assessed as cell viability at 200 uM after 72 hrs by MTS assay. The class given is functional, cell-based. The gist of the method:
as §3
For orientation: Tetrazolium assays rely on reduction of a dye to a coloured formazan, in cell work by metabolically active cells.

The next assay relates to K562. Briefly: Growth inhibition against human K562 cells expressing Cdc25A-C assessed as cell viability at 200 uM after 72 hrs by MTS assay. The class given is functional, cell-based. The gist of the method:
as §3

Assay [11] deals with MCF7. In words: Cell cycle arrest in human MCF7 cells assessed as accumulation at G1 phase at 200 uM after 24 hrs by propidium iodide staining-based flow cytometry (reference value: 81.3 +/- 0.01%). The class given is functional. Background: Flow cytometry measures light scatter and fluorescence of single cells or particles in a stream.
The test system of assay [12] is MCF7. Briefly: Cell cycle arrest in human MCF7 cells assessed as accumulation at S phase at 200 uM after 24 hrs by propidium iodide staining-based flow cytometry (reference value: 9.35%). The class given is functional.
In assay [13] the test system is MCF7. In words: Cell cycle arrest in human MCF7 cells assessed as accumulation at G2/M phase at 200 uM after 24 hrs by propidium iodide staining-based flow cytometry (reference value: 9.4 +/- 0.04%). Type of assay: functional.
For assay [14], the system named is MCF7. Briefly: Cell cycle arrest in human MCF7 cells assessed as accumulation at G1 phase at 200 uM after 48 hrs by propidium iodide staining-based flow cytometry (reference value: 64.5 +/- 0.02%). The class given is functional.
In assay [15] the test system is MCF7. In words: Cell cycle arrest in human MCF7 cells assessed as accumulation at S phase at 200 uM after 48 hrs by propidium iodide staining-based flow cytometry (reference value: 14.5 +/- 0.01%). Type of assay: functional.
Assay [16] has as its system MCF7. In words: Cell cycle arrest in human MCF7 cells assessed as accumulation at G2/M phase at 200 uM after 48 hrs by propidium iodide staining-based flow cytometry (reference value: 21 +/- 0.04%). The class given is functional.
Assay [17] addresses T2, M-phase inducer phosphatase 2 (Homo sapiens). To be noted: K562, 200 uM.

In the case of `Cc1nc2c(s1)C(=O)C=C(NCCCN(C)CCCNC1=CC(=O)c3nc(-c4cc(F)ccc4F)oc3C1=O)C2=O`, the IC50 in assay [1] was found to be 0.02 µM.

In the case of `O=C(O)c1ccc(C(=O)c2ccccc2C(=O)O)cc1C(=O)O`, the inhibition in [2] is 80%; in assay [3], 80%; in [4] it was 63%; in [5], “Dose-dependent effect”. Besides, the IC50 was found to be 17.5 µM in assay [6] and 6 µM in [7]. The values for the Ki in assay [8] and in assay [9] were 2.3 µM and 5.3 µM, respectively. Besides, the “growth inhibition (GI)” value with MCF7 [10], in the assay with PC-3 and in the assay with K562 was “Active” throughout. The Activity with MCF7 [11] is listed as 59.1%; in the assay with MCF7 [12], 14.1%; with MCF7 [13] it was 26.6%; in the assay on MCF7 [14], 97%; with MCF7 [15], 1.6%; in the assay with MCF7 [16] it was 1.4%. In addition, in assay [17], the inhibition result was “Active”.
